Screening data (PubChem)
Most compounds without a hit are left out; they make up all but 2.3% or so of the library.
TRPC6 act – mouse TRPC6 channel activators, primary screen, cell-based, HEK293, membrane potential dye | AID 2550, 2010 | 0.13% of 310,000 active | HEK293-TRPC6 membrane potential dye fluorescence; active compounds read high | B-score at 10 µM;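 active means B-score of the integrated fluorescence ratio above library mean plus 3 SD, and starting fluorescence ratio within library mean plus 5 SD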;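 further: higher score means more depolarization so channel activation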
TRPC4 act – activators of mouse TRPC4 channel, primary screen, Fluo4 calcium, HEK293 TRPC4beta/mu-opioid cells; Short transient receptor potential channel 4 (Mus musculus), Q9QUQ5; B-score at 10 µM; Fluo4 calcium fluorescence; active compounds read high; 0.49% of 310,000 active;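 active means B-score above 5 SD of library B-scores, and initial fluorescence ratio not above library mean plus 5 SD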;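 further: positive B-score marks a calcium rise read as TRPC4 activation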
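Material: TRPC4beta and mu-opioid receptor HEK293 stable cells | Incubation: 45 min room-temperature Fluo4 loading, 110 s read | Detection: Kinetic Fluo4 calcium fluorescence | Measure: Integrated baseline-normalised fluorescence ratio, converted to per-well B score | Benchmarks: Low control buffer alone, high control maximal DAMGO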
FID counter – compounds displacing fluorescent DNA intercalator, primary screen, artefact control for HCV NS3 helicase inhibitor project, biochemical, FID fluorescence | AID 1845, 2009 | inhibition, % at 7.9 µM | 0.17% of 290,000 active | DNA fluorescent intercalator displacement; in the data active means inhibition above about 37%;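 further: higher means more ethidium bromide displaced from hairpin DNA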
TRPC4 block – inhibitors of mouse TRPC4 channel, primary screen, Fluo4 calcium, HEK293 TRPC4beta/mu-opioid cells | AID 2247, 2010 | 0.39% of 300,000 active | DAMGO-evoked Fluo4 calcium flux; active compounds read low | Short transient receptor potential channel 4 (Mus musculus), Q9QUQ5 | B-score at 10 µM;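 active means B-score over 3 SD under the library average, no early fluorescence shift, positive overall ratio signal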
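Material: HEK293 cells with stable TRPC4beta plus mu-opioid receptor expression; probe or stimulus: DAMGO in two steps, submaximal then maximal; technique: Fluo4 calcium fluorescence by kinetic imaging, 5 s 1 Hz baseline; measure: integrated fluorescence ratio relative to baseline, converted to per-well B score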
TRPC4 PAM – positive allosteric modulators of TRPC4, primary screen, cell-based, mouse TRPC4beta, HEK293 mu-opioid, Fluo-4 calcium. Short transient receptor potential channel 4 (Mus musculus), Q9QUQ5. DAMGO EC20, Fluo-4 Ca2+ flux; active compounds read high. B-score at 10 µM. 0.42% of 310,000 active;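 active means B-score of calcium response area above 5 SD of library B-scores, with initial fluorescence ratio within 5 SD of library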
TRPC6 inhibitor – mouse TRPC6 channel inhibitors, primary screen, cell-based, HEK293, membrane potential dye | Short transient receptor potential channel 6 (Mus musculus), Q61143 | ACh-evoked depolarization; active compounds read low | B-score at 10 µM | 1.1% of 310,000 active | AID 2553, 2010;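 active means B-score under library mean minus 3 SD, initial fluorescence not abnormally high, positive integrated signal ratio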;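 further: B-score derived from integrated fluorescence ratio over the kinetic read; more negative B-score means stronger inhibition of depolarization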
TRPC4 sel inh 2 – second check of whether TRPC6 inhibitors also affect mouse TRPC4; AID 2776; 42% of 920 active; shares compounds with TRPC6 inhibitor; inhibition, % at 10 µM; HEK293 TRPC4/MOR, membrane potential dye fluorescence; channel activated by saturating DAMGO dose;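 active means compounds whose fluorescence signal differed from control wells by over 3 SD, either direction, in both duplicate plates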
TRPC4 spec – mouse TRPC4 modulation by TRPC6 hits, confirmation, selectivity assay for TRPC6 inhibitor project, cell-based, HEK293 TRPC4/mu-opioid, membrane potential dye; membrane potential fluorescence; 61% of 920 active; activity change, negative = inhibition, % at 10 µM; shares compounds with TRPC6 inhibitor;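 active means rise or fall in signal beyond 3 SD of buffer-only wells in both replicate plates, either sign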;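 further: integrated kinetic ratio of fluorescence range over baseline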
HEK293 MPD ctr 2-1 – nonspecific membrane potential effects, parental HEK293, confirmation, counter-screen for TRPC6 inhibitor project, cell-based, second counter screen. shares compounds with TRPC6 inhibitor. parental HEK293 membrane potential dye fluorescence; maximal acetylcholine challenge after compound addition. signal change vs control, % at 10 µM. 31% of 920 active. AID 2779, 2010;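 active means membrane potential signal moving either way by over 3 SD of the maximum-effect control, in both duplicate plates, meaning non-specific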
HEK293 MPD ctr-1 – membrane potential modulation in parental HEK293, confirmation, counter-screen for TRPC6 inhibitor project, cell-based; shares compounds with TRPC6 inhibitor; parental HEK293 membrane potential dye fluorescence; membrane potential signal change, % at 10 µM; 60% of 920 active; AID 2780, 2010;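 active means membrane potential signal shifting up or down by more than 3 SD of buffer-only wells, on both duplicate plates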
HEK293 MPD ctr-2 – parental HEK293 membrane potential modulation, confirmation, counter-screen for TRPC6 modulator project, cell-based; membrane potential signal change, % at 10 µM; membrane potential dye fluorescence; 51% of 2,400 active; shares compounds with TRPC6 inhibitor; AID 488924, 2010;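 active means membrane potential signal moves up or down beyond 5 SD from buffer-only wells, on both duplicate plates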
HEK293 MPD ctr 2-2 – second counter-screen for TRPC6 modulators: effect in parental HEK293 cells. shares compounds with TRPC6 inhibitor. membrane potential dye fluorescence; after compound, maximal acetylcholine stimulation. inhibition, % at 10 µM. 14% of 2,400 active. AID 488926;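 active means membrane potential signal drops by more than 5 SD from the mean control signal, in both duplicate plates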
TRPC4/MOR mod – TRPC4 modulation by TRPC6 hit compounds, confirmation, selectivity assay for TRPC6 modulator project, cell-based, HEK293 TRPC4/mu-opioid, membrane potential dye, mouse; shares compounds with TRPC6 inhibitor; membrane potential fluorescence; percent change from control (negative = decrease, positive = increase), % at 10 µM; 69% of 2,400 active; AID 488927, 2010;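 active means membrane potential signal moved up or down beyond 5 SD of buffer control wells, in both duplicate plates, actives on both sides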
TRPC4 ctr inh 2 – second check of whether TRPC6 modulators also affect mouse TRPC4. 55% of 2,400 active. HEK293 TRPC4/mu-opioid, membrane potential dye fluorescence; stimulated with maximal-effect DAMGO. shares compounds with TRPC6 inhibitor. AID 488928. inhibition, % at 10 µM;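 active means drop in membrane potential signal beyond 5 SD of the control wells in both duplicate plates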;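 further: TRPC4 counter screen for TRPC6 hits run under conditions tuned for TRPC6 not TRPC4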
TRPC6 inh conf – mouse TRPC6 channel inhibitors, confirmation, HEK293 cells, membrane potential dye, duplicate. AID 488960, 2010. shares compounds with TRPC6 inhibitor. 43% of 3,300 active. inhibition, % at 10 µM. ACh-evoked depolarization;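 active means fluorescence ratio falls more than 5 SD below the full-stimulation control mean, in both duplicate runs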;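 further: integrated fluorescence ratio of peak minus minimum over baseline after agonist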
TRPC6 act confirm – mouse TRPC6 channel activators, confirmation, HEK293 cells, membrane potential dye, duplicate. HEK293-TRPC6 membrane potential dye fluorescence, FDSS. 11% of 2,800 active. activation, % at 10 µM. shares compounds with TRPC6 inhibitor. AID 488961, 2010;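 active means ratio signal rise beyond 5 SD above unstimulated control wells' mean, seen in both duplicate runs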
Large screens that a line does not name were inactive (follow-up assays come after a bar, where shown).

CN(C)CCCN(C(=O)c1ccc(C(=O)c2ccccc2)cc1)c1nc2c(F)cccc2s1	TRPC6 inhibitor -6.25 | HEK293 MPD ctr-2 inactive | HEK293 MPD ctr 2-2 inactive | TRPC4/MOR mod inactive | TRPC4 ctr inh 2 82.0% | TRPC6 inh conf 60.5% | TRPC6 act confirm inactive
Cc1ccc(CNC(=O)CSc2nc3c(sc4ccccc43)c(=O)n2CCCN2CCCC2)cc1	TRPC6 inhibitor -5.8 | HEK293 MPD ctr-2 inactive | HEK293 MPD ctr 2-2 inactive | TRPC4/MOR mod 8.0% | TRPC4 ctr inh 2 69% | TRPC6 inh conf 43% | TRPC6 act confirm inactive
CCCc1cc(=O)[nH]c(SCC(=O)Nc2oc(C)c3c(C)n[nH]c(=O)c23)n1	none (no result: FID counter)
CCOC(=O)c1ccc2ncc(C(=O)OCC)c(NCCN(C)C)c2c1	TRPC6 inhibitor -9.5 | TRPC4 sel inh 2 inactive | TRPC4 spec -19% | HEK293 MPD ctr 2-1 inactive | HEK293 MPD ctr-1 -296% | TRPC6 inh conf inactive | TRPC6 act confirm inactive
Cc1onc(-c2c(F)cccc2Cl)c1C(=O)N1CCc2ccccc2C1	none
COc1ccc(NC(=O)CN(c2ccc(OC)c(Cl)c2)S(=O)(=O)c2ccccc2)cc1	none
CC(=O)c1cccc(Nc2cc(C)nc3ccc(C)cc23)c1	TRPC6 inhibitor -6.6 | TRPC4 sel inh 2 66% | TRPC4 spec -22% | HEK293 MPD ctr 2-1 14% | HEK293 MPD ctr-1 -260% | TRPC6 inh conf inactive | TRPC6 act confirm inactive
Cc1ccc(-c2c[n+]3c(n2-c2ccccc2)SCC3)cc1	TRPC6 inhibitor -5.41 | HEK293 MPD ctr-2 inactive | HEK293 MPD ctr 2-2 inactive | TRPC4/MOR mod -11.0% | TRPC4 ctr inh 2 inactive | TRPC6 inh conf inactive | TRPC6 act confirm inactive
N#C/C(=C\c1ccc(N2CCOCC2)o1)c1ccccc1	TRPC6 act 18 | HEK293 MPD ctr-2 448% | HEK293 MPD ctr 2-2 inactive | TRPC4/MOR mod 89% | TRPC4 ctr inh 2 inactive | TRPC6 inh conf inactive | TRPC6 act confirm 166%
CCCc1ccc(S(=O)(=O)NCC2CCCN2CC)cc1 (configuration not stated)	none
Cc1ccccc1OCCCCCCN1CCNCC1	TRPC4 PAM 10, TRPC6 inhibitor -8.22 (no result: FID counter) | TRPC4 sel inh 2 53.5% | TRPC4 spec 1.8% | HEK293 MPD ctr 2-1 inactive | HEK293 MPD ctr-1 4.1% | TRPC6 inh conf inactive | TRPC6 act confirm inactive
Cc1ccc(-c2[nH]c3ccccc3c2SCCN)cc1	TRPC4 block -7, TRPC6 inhibitor -6.7 | TRPC4 sel inh 2 36% | TRPC4 spec -12% | HEK293 MPD ctr 2-1 inactive | HEK293 MPD ctr-1 -296% | TRPC6 inh conf inactive | TRPC6 act confirm inactive
CCCn1c(C)cc(=O)c2cc(NC(=O)c3ccccn3)ccc21	TRPC6 inhibitor -10.6 | HEK293 MPD ctr-2 -345.0% | HEK293 MPD ctr 2-2 125.5% | TRPC4/MOR mod -58.0% | TRPC4 ctr inh 2 73.5% | TRPC6 inh conf 86.0% | TRPC6 act confirm inactive
Cn1nc([N+](=O)[O-])c(C(C#N)c2ccccn2)c(Cl)c1=O (configuration not stated)	none
COc1ccc(C(=O)N2CCCC2(C#N)c2ccccc2)cc1[N+](=O)[O-] (configuration not stated)	TRPC6 inhibitor -7.6 | TRPC4 sel inh 2 inactive | TRPC4 spec 0.7% | HEK293 MPD ctr 2-1 inactive | HEK293 MPD ctr-1 inactive | TRPC6 inh conf inactive | TRPC6 act confirm inactive
CN1CCCC(C#CC(O)(c2ccccc2)c2ccccc2)C1 (configuration not stated)	TRPC6 inhibitor -8.75 | TRPC4 sel inh 2 inactive | TRPC4 spec inactive | HEK293 MPD ctr 2-1 inactive | HEK293 MPD ctr-1 inactive | TRPC6 inh conf inactive | TRPC6 act confirm inactive
CSCCC(NC(=O)c1ccco1)C(=O)N1CCN(Cc2ccccc2)CC1 (configuration not stated)	none (no result: FID counter)
O=C(/C(=C/c1ccc(Cl)cc1)c1nc2ccccc2[nH]1)c1cccs1	TRPC6 inhibitor -6.8 | TRPC4 sel inh 2 inactive | TRPC4 spec inactive | HEK293 MPD ctr 2-1 inactive | HEK293 MPD ctr-1 inactive | TRPC6 inh conf inactive | TRPC6 act confirm inactive
CN(C)c1cc(-c2ccccc2)nc(-c2ccccc2)n1	none
